The target of assay [1] is T1, Prothrombin (Homo sapiens, UniProt P00734). Description: The inhibition constant against human thrombin.
Assay [2] has as its target Coagulation factor X (Homo sapiens, UniProt P00742). Description: The inhibition constant against human Coagulation factor X.
Assay [3] in a line: The Anti-coagulant activity was tested by measuring activated partial thromboplastin time (aPTT). The assay is classed as functional. The procedure, abridged: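 Human citrated plasma (blood 9:1 with 0.11 mol/L sodium citrate, spun 3000 rpm 10 min, RT, used within 8 h) plus aPTT reagent and compound in DMSO (DMSO-only control), 3 min at 37 °C in a coagulometer; clotting time recorded at 1000, 200, 100, 10, 1 μM in plasma. ED200 (aPTT-doubling concentration) from nonlinear fit of y = a + b·x^c; quadruplicate determinations.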

The target in assay [4] is Trypsin (Homo sapiens, UniProt P07477+P07478+P35030). The experiment in a line: The inhibition constant against human trypsin. The assay is classed as protein assay.
Assay [5] deals with T1, Prothrombin. The experiment in a line: The Anti-coagulant activity was tested by measuring thrombin clotting time (TT). The assay is classed as functional. In a few lines:
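Thrombin clotting time in human citrated plasma (blood 9:1 with 0.11 mol/L citrate, spun 3000 rpm 10 min, stored RT ≤8 h); plasma with compound in DMSO or DMSO control incubated 2 min at 37 °C in coagulometer. Clotting measured at 500, 100, 50, 5, 0.5 μM in plasma; doubling concentration (ED200) obtained by nonlinear regression of y = a + b·x^c.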

The target of assay [6] is Plasminogen (Homo sapiens, UniProt P00747). Description: The inhibition constant against human plasmin.
Sequence of Plasminogen (P00747 97-580 limits assumed): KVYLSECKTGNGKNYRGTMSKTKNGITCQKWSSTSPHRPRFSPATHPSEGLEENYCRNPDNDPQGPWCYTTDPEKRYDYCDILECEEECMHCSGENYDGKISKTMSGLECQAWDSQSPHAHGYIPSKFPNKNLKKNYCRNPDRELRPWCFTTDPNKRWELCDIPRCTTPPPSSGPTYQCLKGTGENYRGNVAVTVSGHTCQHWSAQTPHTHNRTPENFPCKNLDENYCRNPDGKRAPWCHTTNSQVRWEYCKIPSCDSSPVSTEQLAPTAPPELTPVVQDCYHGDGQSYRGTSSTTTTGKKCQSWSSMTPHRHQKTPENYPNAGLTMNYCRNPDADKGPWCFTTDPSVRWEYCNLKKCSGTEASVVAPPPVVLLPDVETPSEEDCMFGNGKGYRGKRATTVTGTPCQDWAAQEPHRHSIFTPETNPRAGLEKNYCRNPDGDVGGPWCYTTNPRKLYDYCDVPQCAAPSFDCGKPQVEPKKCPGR
Sequence of Plasminogen (P00747 581-810 limits assumed): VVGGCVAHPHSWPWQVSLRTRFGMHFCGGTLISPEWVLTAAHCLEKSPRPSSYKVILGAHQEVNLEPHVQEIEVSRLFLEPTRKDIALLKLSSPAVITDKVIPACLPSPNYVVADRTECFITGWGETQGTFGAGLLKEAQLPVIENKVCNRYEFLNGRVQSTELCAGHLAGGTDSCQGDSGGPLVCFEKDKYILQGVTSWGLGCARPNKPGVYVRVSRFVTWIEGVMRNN

Sequence of Coagulation factor X (P00742 41-179 limits assumed): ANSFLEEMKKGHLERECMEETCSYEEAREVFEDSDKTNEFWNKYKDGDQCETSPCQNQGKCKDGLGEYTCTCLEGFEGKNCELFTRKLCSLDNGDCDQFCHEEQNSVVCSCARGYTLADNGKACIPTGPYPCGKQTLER
Sequence of Coagulation factor X (P00742 235-488 limits assumed): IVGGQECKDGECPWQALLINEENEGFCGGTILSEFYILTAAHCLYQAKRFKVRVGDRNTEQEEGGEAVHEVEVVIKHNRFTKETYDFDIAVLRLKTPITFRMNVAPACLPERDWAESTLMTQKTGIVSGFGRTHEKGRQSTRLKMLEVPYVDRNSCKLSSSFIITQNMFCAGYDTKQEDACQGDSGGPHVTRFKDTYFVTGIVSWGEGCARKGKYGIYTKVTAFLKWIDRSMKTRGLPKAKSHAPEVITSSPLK

In general, Ki refers to a dissociation constant, usually derived from enzyme kinetics or from competition with a known ligand. Higher therefore signals lower affinity. Regarding `COc1ccc(C(=N)N2CCC(Oc3ccc(C(Oc4ccc5c(c4)CN(C(=N)N)CC5)C(=O)O)cc3)CC2)cc1` (stereo not drawn), the values for the Ki in assay [1], in assay [2] and in assay [4] were more than 100 µM, 0.026 µM and 0.2 µM, respectively. The results for the ED200 in assay [3] and in assay [5] were 7 µM and more than 500 µM, respectively.

For the compound `CCOC(=O)C(Oc1ccc2c(c1)CN(C(=N)N)CC2)c1ccc(O[C@H]2CCNC2)cc1` (stereo partly drawn), the Ki is 40 µM in assay [6], more than 100 µM in assay [1], 0.4 µM in assay [2] and 6 µM in assay [4]. Further, the ED200 was determined as 26 µM in assay [3] and 140 µM in assay [5].

On to `CCOC(=O)C(Oc1ccc2c(c1)CN(C(=N)N)CC2)c1ccc(OC2CCN(C(C)=N)CC2)cc1` (stereo not drawn), for which the Ki was 25 µM in assay [6], 15 µM in assay [1], 0.03 µM in assay [2] and 0.4 µM in assay [4]. Besides, the results for the ED200 in assay [3] and in assay [5] were 3 µM and 53 µM, respectively.

Consider `N=C(N)N1CCc2ccc(OC(C(=O)O)c3ccc(OC4CCOCC4)cc3)cc2C1` (stereo not drawn), for which the Ki in assay [6] is 25 µM; in assay [1], more than 100 µM; in assay [2] it was 3 µM; in assay [4] it was 12 µM. For the same compound, the ED200 in assay [3] and in assay [5] was more than 500 µM each time.

In the case of `CC(=N)N1CC[C@H](Oc2ccc([C@H](Cc3ccc4ccc(C(=N)N)cc4c3)C(=O)O)cc2)C1.Cl` [DX-9065A HYDROCHLORIDE HYDRATE], the values for the Ki in assay [6] and in assay [4] were 11 µM and 2 µM, respectively.

With `CCOC(=O)C(Oc1ccc2c(c1)CN(C(=N)N)CC2)c1ccc(O[C@H]2CCN(C(=N)N)C2)cc1` (stereo partly drawn), the Ki in assay [6] was 45 µM; in assay [1], 13 µM; in assay [2], 0.2 µM; in assay [4], 2 µM. Moreover, the ED200 was found to be 10 µM in assay [3] and 300 µM in assay [5].

Regarding `CCOC(=O)C(Oc1ccc2c(c1)CN(C(=N)N)CC2)c1ccc(O[C@H]2CCN(C(C)=N)C2)cc1` (stereo partly drawn), the Ki in assay [1] is more than 100 µM; in assay [2] it was 0.1 µM; in assay [4], 2 µM. For the same compound, the ED200 in assay [3] came to 10 µM; in assay [5] it was 100 µM.

In the case of `CC(=N)N1CC[C@H](Oc2ccc(C(Oc3ccc4c(c3)CN(C(=N)N)CC4)C(=O)O)cc2)C1` (stereo partly drawn), the inhibitory constant (Ki) is more than 100 µM in assay [1], 0.08 µM in assay [2] and 10 µM in assay [4]. Moreover, the ED200 in assay [3] is 30 µM; in assay [5], more than 500 µM.

With `CCOC(=O)C(Oc1ccc2c(c1)CN(C(=N)N)CC2)c1ccc(O[C@H]2CCN(C3=CC(=O)CC(C)(C)C3)C2)cc1` (stereo partly drawn), the Ki in assay [6] was 50 µM; in assay [1] it was more than 100 µM; in assay [2], 0.2 µM; in assay [4], 10 µM. The figures for the ED200 in assay [3] and in assay [5] were 24 µM and 90 µM, respectively.

For the compound `N=C(N)N1CCC(Oc2ccc(C(Oc3ccc4c(c3)CN(C(=N)N)CC4)C(=O)O)cc2)CC1` (stereo not drawn), the Ki is 44 µM in assay [6], more than 100 µM in assay [1], 0.044 µM in assay [2] and 0.2 µM in assay [4]. Also, the ED200 in assay [3] was 9 µM; in assay [5], more than 500 µM.

`CCOC(=O)C(Oc1ccc2c(c1)CN(C(=N)N)CC2)c1ccc(OC2CCN(C(=N)CC)CC2)cc1` (stereo not drawn): the results for the Ki in assay [1], in assay [2] and in assay [4] were 20 µM, 0.03 µM and 0.08 µM, respectively. The ED200 in assay [3] amounted to 10 µM; in assay [5], 70 µM.

Take `N=C(N)N1CCc2ccc(OC(C(=O)O)c3ccc(O[C@H]4CCN(C(=N)N)C4)cc3)cc2C1` (stereo partly drawn): the Ki in assay [1] is more than 100 µM; in assay [2], 0.2 µM; in assay [4] it was 1 µM. The ED200 was 40 µM in assay [3] and more than 500 µM in assay [5].

For the compound `N=C(N)N1CCc2ccc(OC(C(=O)O)c3ccc(OC4CCNCC4)cc3)cc2C1` (stereo not drawn), the Ki was 25 µM in assay [6], more than 100 µM in assay [1], 2 µM in assay [2] and 6 µM in assay [4]. Besides, the ED200 in assay [3] is 190 µM; in assay [5], more than 500 µM.

Take `N=C(N)N1CCc2ccc(OC(C(=O)O)c3ccc(O[C@H]4CCNC4)cc3)cc2C1` (stereo partly drawn): the Ki is 10 µM in assay [6], more than 100 µM in assay [1], 1 µM in assay [2] and 10 µM in assay [4]. Besides, the ED200 in assay [3] was 50 µM; in assay [5] it was more than 500 µM.

With `CCOC(=O)C(Oc1ccc2c(c1)CN(C(=N)N)CC2)c1ccc(OC2CCN(C(=N)c3ccc(OC)cc3)CC2)cc1` (stereo not drawn), the Ki in assay [1] amounted to 5 µM; in assay [2], 0.021 µM; in assay [4], 0.2 µM. Also, the ED200 turned out to be 6 µM in assay [3] and 32 µM in assay [5].

As to `C=CCOC(=O)N1CC[C@H](Oc2ccc(C(Oc3ccc4c(c3)CN(C(=N)N)CC4)C(=O)OCC)cc2)C1` (stereo partly drawn), the Ki in assay [6] is 10 µM; in assay [1], more than 100 µM; in assay [2], 0.2 µM; in assay [4], 9 µM. Moreover, the ED200 in assay [3] stood at 200 µM; in assay [5], 500 µM.

Consider `CCOC(=O)C(Oc1ccc2c(c1)CN(C(=N)N)CC2)c1ccc(OC2CCOCC2)cc1` (stereo not drawn), for which the Ki in assay [6] was determined as 26 µM; in assay [1], 8 µM; in assay [2], 2 µM; in assay [4], 3 µM. For the same compound, the results for the ED200 in assay [3] and in assay [5] were 250 µM and 500 µM, respectively.

Turning to `CCOC(=O)C(Oc1ccc2c(c1)CN(C(=N)N)CC2)c1ccc(OC2CCNCC2)cc1` (stereo not drawn), the Ki in assay [6] turned out to be 25 µM; in assay [1], 16 µM; in assay [2] it was 2 µM; in assay [4] it was 3 µM. Besides, the ED200 is 26 µM in assay [3] and 71 µM in assay [5].

Regarding `CC(=O)N1CCC(Oc2ccc(C(Oc3ccc4c(c3)CN(C(=N)N)CC4)C(=O)O)cc2)CC1` (stereo not drawn), the Ki in assay [1] was more than 100 µM; in assay [2], 0.4 µM; in assay [4], 5 µM. Also, the ED200 in assay [3] was 150 µM; in assay [5], more than 500 µM.

As to `C=CCOC(=O)N1CCC(Oc2ccc(C(Oc3ccc4c(c3)CN(C(=N)N)CC4)C(=O)OCC)cc2)CC1` (stereo not drawn), the Ki in assay [6] came to 14 µM; in assay [1] it was 4 µM; in assay [2], 3 µM. The ED200 in assay [3] is 260 µM; in assay [5], more than 500 µM.

As to `C=CCN1CC[C@H](Oc2ccc(C(Oc3ccc4c(c3)CN(C(=N)N)CC4)C(=O)OCC)cc2)C1` (stereo partly drawn), the Ki was 50 µM in assay [6], more than 100 µM in assay [1], 1 µM in assay [2] and 10 µM in assay [4]. Moreover, the ED200 came out at 27 µM in assay [3] and 240 µM in assay [5].

Take `CCOC(=O)C(Oc1ccc2c(c1)CN(C(=N)N)CC2)c1ccc(OC2CCN(C(C)=O)CC2)cc1` (stereo not drawn): the Ki in assay [6] was 10 µM; in assay [1], more than 100 µM; in assay [2] it was 3 µM; in assay [4] it was 10 µM. Also, the figures for the ED200 in assay [3] and in assay [5] were 100 µM and 200 µM, respectively.

As for `CC(=N)N1CCC(Oc2ccc(C(Oc3ccc4c(c3)CN(C(=N)N)CC4)C(=O)O)cc2)CC1` (stereo not drawn), the Ki was 52 µM in assay [6], more than 100 µM in assay [1], 0.055 µM in assay [2] and 2 µM in assay [4]. For the same compound, the ED200 is 11 µM in assay [3] and more than 500 µM in assay [5].

In the case of `CCOC(=O)C(Oc1ccc2c(c1)CN(C(=N)N)CC2)c1ccc(OC2CCN(C(=N)N)CC2)cc1` (stereo not drawn), the Ki in assay [6] amounted to 25 µM; in assay [1], 8 µM; in assay [2], 0.028 µM; in assay [4] it was 0.2 µM. Further, the ED200 in assay [3] was determined as 3 µM; in assay [5], 54 µM.

Regarding `CC1(C)CC(=O)C=C(N2CC[C@H](Oc3ccc(C(Oc4ccc5c(c4)CN(C(=N)N)CC5)C(=O)O)cc3)C2)C1` (stereo partly drawn), the Ki in assay [6] is 50 µM; in assay [1] it was more than 100 µM; in assay [2] it was 0.2 µM; in assay [4] it was 10 µM. The ED200 in assay [3] was 200 µM; in assay [5], more than 500 µM.

Values taken from ChEMBL document CHEMBL1131421, “Tetrahydro-isoquinoline-based factor Xa inhibitors” (J Med Chem, 1998).
